Measured values from different studies.
Each line is one published result; the experiments were not run side by side.

SMILES | assay | system | setting | measurement | value
C=C(F)C(=O)N1CCN(c2nc(OC[C@@H]3CCCN3C)nc3c2CCN(c2cccc4cccc(Cl)c24)C3)C[C@@H]1CC#N |  | male Sprague-Dawley rat, plasma | intravenous, 5 mg/kg | clearance | 44 mL/min/kg
O=C(C=Cc1ccccc1)Nc1cc(-c2ccnc(N3CCC(O)CC3)c2)ccn1 |  | female Sprague-Dawley rat, plasma | intravenous, 5 mg/kg | clearance | 229 mL/min/kg
COc1ccccc1C(=O)/C=C/c1cn(Cc2cn(-c3ccnc4cc(Cl)ccc34)nn2)c2ccccc12 | haemolysis | human | 50 µM, 1 h, pH 7.4 | haemolysis | 1.7%
Nc1ccc(/C=C/C(=O)NCc2cc3cc(-c4ccc(C(=O)N5CCC(F)(F)CC5)cc4)cc(-c4ccc(F)cc4)c3o2)cn1 |  | rat, plasma | intravenous, 1 mg/kg | clearance | 0.169 mL/min/kg
O=C1CC[C@H](N2Cc3cc(N4CCN(CC5CCN(c6ccc([C@@H]7c8ccc(O)cc8CC[C@@H]7c7ccccc7)cc6)CC5)CC4)ccc3C2=O)C(=O)N1 |  | male Sprague-Dawley rat, plasma | intravenous, 5 mg/kg, fed | clearance | 15.4 mL/min/kg
O=C1c2ccncc2C(=O)c2c1[nH]c1ccccc21 |  | rat, plasma | intravenous, 1 mg/kg, single dose | clearance | 13.1 mL/min
CN1Cc2c(N)cccc2C(=O)N1C1CCC(=O)NC1=O (centres unmarked) |  | male Sprague-Dawley rat, plasma | intravenous, 1 mg/kg | clearance | 31.8 mL/min/kg
CC1(CN)CCN(c2cnc3c(Sc4ccncc4Cl)n[nH]c3n2)CC1 |  | male Sprague-Dawley rat, plasma | intravenous, 2 mg/kg | clearance | 223 mL/min/kg
